In ChEMBL document CHEMBL1124037, “Structure-activity relationship in PAF-acether. 4. Synthesis and biological activities of carboxylate isosteres” (J Med Chem, 1988):
pEC50: −log10 of the molar value.

How the values were obtained:
[1] = test system: Cavia porcellus; assay: In vivo activity for protection against PAF acether induced thrombocytopenia in guinea pig after 5 min of intravenous administration (1 mg/kg); format: functional
Method in brief: (§1)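 Male Hartley guinea pigs (450-500 g), urethane 1.25 g/kg ip, pancuronium 2 mg/kg, ventilated (50 strokes/min, 10 mL/kg). Antagonist iv 5 min before PAF 100 ng/kg iv. Konzett-Rossler lung inflation resistance vs control group; platelet counts from carotid blood 1 min before and after PAF. Percent inhibition per dose.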

[2] = test system: Oryctolagus cuniculus; assay: […] antagonistic activity against collagen induced platelet aggregation (40 ug/mL); format: functional
Method in brief: (§2)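 Rabbit PRP (male New Zealand, citrated cardiac-puncture blood, 300g 10 min; 300 000 per µL). Antagonist added to stirred PRP 2 min before PAF (5×10⁻⁸ M), collagen (40 µg/mL) or arachidonic acid (2×10⁻⁴ M). Born turbidimetric aggregometry; inhibition vs control aggregation; IC50 from dose-response curves. Compounds dissolved in ethanol 10 mg/mL stock, diluted in saline.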

[3] = test system: Cavia porcellus; assay: In vivo activity for protection against PAF acether induced bronchoconstriction in guinea pig after 5 min of intravenous administration (2 mg/kg); format: functional; method in brief: as §1
[4] = test system: Rattus norvegicus; assay: In vivo activity for protection against PAF acether induced hypotension in rat after 5 mins of intravenous administration (1 mg/kg); format: functional
Method in brief: (§3)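 Male Sprague-Dawley rats (280-300 g), pentobarbital 50 mg/kg ip; jugular iv dosing, carotid arterial pressure by transducer. Control response to PAF 0.3 µg/kg iv, then antagonist; PAF 0.3 µg/kg re-injected and hypotension recorded. One antagonist dose per rat; percent inhibition per dose.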

[5] = test system: Oryctolagus cuniculus; assay: […] antagonistic activity against PAF induced platelet aggregation (5 x 10e-8 M ); format: functional; method in brief: as §2
[6] = test system: Cavia porcellus; assay: In vivo activity for protection against PAF acether induced thrombocytopenia in guinea pig after 5 min of intravenous administration (0.5 mg/kg); format: functional; method in brief: as §1
[7] = test system: Cavia porcellus; assay: In vivo activity for protection against PAF acether induced thrombocytopenia in guinea pig after 5 min of intravenous administration (2 mg/kg); format: functional; method in brief: as §1
[8] = test system: Oryctolagus cuniculus; assay: […] antagonistic activity against platelet aggregation; format: functional
[9] = test system: Rattus norvegicus; assay: In vivo activity for protection against acetylcholine induced hypotension in rat after 5 mins of intravenous administration (1 mg/kg); format: functional
Method in brief: (§4)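 Male Sprague-Dawley rats (280-300 g), pentobarbital 50 mg/kg ip; jugular iv dosing, carotid pressure recorded. Same protocol as the PAF challenge but using acetylcholine 1 µg/kg iv as agonist: control response, antagonist, then re-challenge. One antagonist dose per rat; percent inhibition per dose.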

[10] = test system: Cavia porcellus; assay: In vivo activity for protection against PAF acether induced bronchoconstriction in guinea pig after 5 min of intravenous administration (1 mg/kg); format: functional; method in brief: as §1
[11] = test system: Cavia porcellus; assay: In vivo activity for protection against PAF acether induced bronchoconstriction in guinea pig after 5 min of intravenous administration (0.5 mg/kg); format: functional; method in brief: as §1
[12] = species: Oryctolagus cuniculus; assay: In vitro aggregant (agonist) activity inducing platelet aggregation
[13] = test system: Oryctolagus cuniculus; assay: In vitro antiaggregation activity against PAF-acether induced platelet aggregation when administered at dose of 1 uM/Kg after 2 minutes; format: functional
[14] = test system: Oryctolagus cuniculus; assay: […] antagonistic activity against arachidonic-acid induced platelet aggregation at a concentration of 2*10e-4 M; format: functional; method in brief: as §2
[15] = test system: Cavia porcellus; assay: In vivo activity for protection against PAF-acether induced bronchoconstriction in guinea pig after 5 min of intravenous administration (0.5 mg/kg); format: functional; method in brief: as §1
[16] = test system: Oryctolagus cuniculus; assay: […] antagonistic activity against PAF induced platelet aggregation at a concentration of 5 x 10e-8 M; format: functional; method in brief: as §2
[17] = test system: Cavia porcellus; assay: In vivo activity for protection against PAF-acether induced bronchoconstriction in guinea pig after 5 min of intravenous administration (1 mg/kg); format: functional; method in brief: as §1
[18] = test system: Rattus norvegicus; assay: In vivo activity for protection against acetylcholine induced hypotension in rat after 5 mins of intravenous administration (2 mg/kg); format: functional; method in brief: as §4
[19] = test system: Rattus norvegicus; assay: In vivo activity for protection against PAF acether induced hypotension in rat after 5 mins of intravenous administration (2 mg/kg); format: functional; method in brief: as §3
[20] = test system: Cavia porcellus; assay: In vivo activity for protection against histamine induced bronchoconstriction in guinea pig after 5 min of intravenous administration (1 mg/kg); format: functional
[21] = test system: Cavia porcellus; assay: In vivo activity for protection against acetylcholine-induced bronchoconstriction in guinea pig after 5 min of intravenous administration (2 mg/kg); format: functional
[22] = test system: Cavia porcellus; assay: In vivo activity for protection against PAF-acether induced bronchoconstriction in guinea pig after 5 min of intravenous administration (2 mg/kg); format: functional; method in brief: as §1
[23] = test system: Cavia porcellus; assay: In vivo activity for protection against histamine induced bronchoconstriction in guinea pig after 5 min of intravenous administration (2 mg/kg); format: functional
[24] = test system: Oryctolagus cuniculus; assay: […] antagonistic activity against collagen induced platelet aggregation at a concentration of 40 ug/mL; format: functional; method in brief: as §2
[25] = test system: Cavia porcellus; assay: In vivo activity for protection against acetylcholine-induced bronchoconstriction in guinea pig after 5 min of intravenous administration (1 mg/kg); format: functional
[26] = test system: Cavia porcellus; assay: In vivo activity for protection against acetylcholine induced bronchoconstriction in guinea pig after 5 min of intravenous administration (2 mg/kg); format: functional
[27] = test system: Oryctolagus cuniculus; assay: […] antagonistic activity against arachidonic-acid induced platelet aggregation (2*10e-4 M); format: functional; method in brief: as §2
[28] = test system: Cavia porcellus; assay: In vivo activity for protection against acetylcholine induced bronchoconstriction in guinea pig after 5 min of intravenous administration (1 mg/kg); format: functional
[29] = test system: Rattus norvegicus; assay: In vivo activity for protection against acetylcholine induced hypotension in rat after 5 mins of intravenous administration (5 mg/kg); format: functional; method in brief: as §4
[30] = test system: Rattus norvegicus; assay: In vivo activity for protection against PAF acether induced hypotension in rat after 5 mins of intravenous administration (5 mg/kg); format: functional; method in brief: as §3
[31] = test system: Cavia porcellus; assay: In vivo activity for protection against acetylcholine induced bronchoconstriction in guinea pig after 5 min of intravenous administration (5 mg/kg); format: functional

Row | Structure (SMILES) | pEC50 [2] | pEC50 [5] | pEC50 [12] | pEC50 [13] | pEC50 [27] | Protection [1] [%] | Protection [3] [%] | Protection [4] [%] | Protection [7] [%] | ED50 [8] [µM] | Protection [9] [%] | Protection [10] [%] | Protection [15] [%] | Protection [17] [%] | Protection [18] [%] | Protection [19] [%] | Protection [20] [%] | Protection [23] [%] | Protection [26] [%] | Protection [28] [%] | further results
1 | CCCCCCCCCCCCCCCCCCNC(=O)OCC(COP(=O)([O-])OCC[n+]1ccsc1)OC (stereo unspecified) | 4.05 | 4.52 |  |  |  | 62 | 85 | 45 | 69 | >100 | 0 | 72 |  |  |  |  |  |  |  |  | Protection [6]: 32%; Protection [11]: 53%
2 | CCCCCCCCCCCCCCCCCCOCC(COC(=O)CC[N+](C)(C)C)OC(C)=O (stereo unspecified) |  |  | < 4.00 | 4.62 |  |  |  |  |  |  |  |  |  |  |  |  |  |  |  |  | 
3 | CCCCCCCCCCCCCCCCCCOC[C@H](COC(=O)CCCC[N+](C)(C)C)OC(C)=O.[I-] |  |  |  |  |  | 38 |  | 18 | 57 | >100 | 18 |  | 79 | 90 | 5 | 32 | 35 | 20 |  |  | pEC50 [14]: < 4.00; pEC50 [16]: 4.70; Protection [21]: 0%; Protection [22]: 88%; pEC50 [24]: ~4.05; Protection [25]: 21%
4 | CCCCCCCCCCCCCCCCCCOC[C@@H](COC(=O)CCCC[N+](C)(C)C)OC(C)=O.[I-] | 4.08 | 4.96 |  |  | < 4.00 | 63 | 93 | 12 | 49 | >100 | 16 | 91 |  |  | 20 | 34 | 0 | 0 | 0 | 0 | Protection [11]: 61%
5 | CCCCCCCCCCCCCCCCCCOCC(COC(=O)CCC[n+]1ccccc1)OCC.[Cl-] (stereo unspecified) | 4.00 | 5.82 |  |  | < 4.00 | 52 |  | 51 | 60 | >100 | 20 |  | 60 | 100 | 22 | 53 | 16 | 8 | 16 | 34 | 
6 | CCCCCCCCCCCCCCCCCCOCC(COC(=O)CCC[N+](C)(C)C)OC(C)=O (stereo unspecified) |  |  | < 4.00 | 4.92 |  |  |  |  |  |  |  |  |  |  |  |  |  |  |  |  | 

Further lines, with some results ahead:

Row | pEC50 [2] | pEC50 [5] | pEC50 [12] | pEC50 [13] | pEC50 [27] | Structure (SMILES) | Protection [1] [%] | Protection [3] [%] | Protection [4] [%] | Protection [7] [%] | ED50 [8] [µM] | Protection [9] [%] | Protection [10] [%] | Protection [15] [%] | Protection [17] [%] | Protection [18] [%] | Protection [19] [%] | Protection [20] [%] | Protection [23] [%] | Protection [26] [%] | Protection [28] [%] | further results
7 |  |  | < 4.00 | 4.74 |  | CCCCCCCCCCCCCCCCCCOCC(COC(=O)CCCC[N+](C)(C)C)OC(C)=O (stereo unspecified) |  |  |  |  |  |  |  |  |  |  |  |  |  |  |  | 
8 | 4.22 | 5.10 |  |  | < 4.00 | CCCCCCCCCCCCCCCCCCOCC(COC(=O)CCCC[N+](C)(C)C)OCC.[I-] (stereo unspecified) | 24 |  |  | 55 | >100 |  |  | 69 | 77 | 17 | 20 | 0 | 0 | 9 | 0 | Protection [22]: 73%
9 | 4.15 | 4.89 |  |  | < 4.00 | CCCCCCCCCCCCCCCCCCNC(=O)OCC(COC(=O)CCCC[N+](C)(C)C)OC(C)=O.[I-] (stereo unspecified) |  | 90 |  | 38 | >100 |  | 88 |  |  | 63 | 46 |  | 17 | 79 |  | Protection [29]: 74%; Protection [30]: 58%; Protection [31]: 80%
